Reference: ChEMBL document CHEMBL2046419, “Antibacterial anthraquinone derivatives from a sea anemone-derived fungus Nigrospora sp” (J Nat Prod, 2012)
≈ marks a conversion by molar mass, not a printed value.

Tests used:
[1] = system: Escherichia coli; assay: Antibacterial activity against Escherichia coli ATCC 25922 after 24 hrs by serial dilution technique; format: functional; conditions: ATCC 25922, 24 h
[2] = system: Staphylococcus albus; assay: Antibacterial activity against Staphylococcus albus ATCC 8799 after 24 hrs by serial dilution technique; conditions: ATCC 8799, 24 h
[3] = system: Bacillus subtilis; assay: Antibacterial activity against Bacillus subtilis ATCC 6633 after 24 hrs by serial dilution technique; format: functional; conditions: ATCC 6633, 24 h
[4] = system: Micrococcus; assay: Antibacterial activity against Micrococcus tetragenus ATCC 13623 after 24 hrs by serial dilution technique; format: functional; conditions: ATCC 13623, 24 h
[5] = system: Micrococcus luteus; assay: Antibacterial activity against Micrococcus luteus ATCC 49732 after 24 hrs by serial dilution technique; format: functional; conditions: ATCC 49732, 24 h
[6] = system: Staphylococcus aureus; assay: Antibacterial activity against Staphylococcus aureus ATCC 27154 after 24 hrs by serial dilution technique; format: functional; conditions: ATCC 27154, 24 h
[7] = system: Bacillus cereus; assay: Antibacterial activity against Bacillus cereus ACCC 11077 after 24 hrs by serial dilution technique; format: functional; conditions: ACCC 11077, 24 h
[8] = system: Bacillus cereus; assay: Ratio of ciprofloxacin MIC to compound MIC for Bacillus cereus ACCC 11077; format: functional
[9] = system: A549; assay: Cytotoxicity against human A549 cells by MTT assay; format: functional, cell-based
Procedure, shortened: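 A549 human lung cancer cells, MTT read-out, mitomycin as positive control; IC50 reported in μM.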

[10] = system: Vibrio parahaemolyticus; assay: Antibacterial activity against Vibrio parahaemolyticus ATCC 17802 after 24 hrs by serial dilution technique; format: functional; conditions: ATCC 17802, 24 h
[11] = system: Vibrio anguillarum; assay: Antibacterial activity against Vibrio anguillarum ATCC 19019 after 24 hrs by serial dilution technique; format: functional; conditions: ATCC 19019, 24 h

SMILES	MIC [1] [µM]	MIC [2] [µM]	MIC [3] [µM]	MIC [4] [µM]	MIC [5] [µM]	MIC [6] [µM]	MIC [7] [µM]	MIC [11] [µM]	Ratio [8]	IC50 [9] [µM]	MIC [10] [µM]
COC1=CC(=O)c2c(O)c3c(c(O)c2C1=O)C[C@](C)(O)[C@H](OC(C)=O)[C@H]3O	> 200	> 200	> 200	3.12 (≈ 1.18 µg/mL)	> 200	> 200	3.12 (≈ 1.18 µg/mL)	> 200	–	2.72	> 200
COC1=CC(=O)c2c(O)c3c(c(O)c2C1=O)C[C@](C)(O)[C@H](O)[C@H]3O [BOSTRYCIN]	1.56 (≈ 0.525 µg/mL)	3.12 (≈ 1.05 µg/mL)	3.12 (≈ 1.05 µg/mL)	3.12 (≈ 1.05 µg/mL)	100 (≈ 33.6 µg/mL)	1.56 (≈ 0.525 µg/mL)	3.12 (≈ 1.05 µg/mL)	0.39 (≈ 0.131 µg/mL)	–	–	3.12 (≈ 1.05 µg/mL)
O=C(O)c1cn(C2CC2)c2cc(N3CCNCC3)c(F)cc2c1=O [CIPROFLOXACIN]	0.156 (≈ 0.0517 µg/mL)	0.312 (≈ 0.103 µg/mL)	0.312 (≈ 0.103 µg/mL)	0.039 (≈ 0.0129 µg/mL)	2.5 (≈ 0.828 µg/mL)	0.156 (≈ 0.0517 µg/mL)	1.25 (≈ 0.414 µg/mL)	0.078 (≈ 0.0258 µg/mL)	–	–	0.078 (≈ 0.0258 µg/mL)
COC1=CC(=O)c2cc3c(c(O)c2C1=O)C[C@](C)(O)[C@H](O)[C@H]3O	2.5 (≈ 0.801 µg/mL)	5 (≈ 1.6 µg/mL)	0.625 (≈ 0.2 µg/mL)	1.25 (≈ 0.4 µg/mL)	20 (≈ 6.41 µg/mL)	2.5 (≈ 0.801 µg/mL)	10 (≈ 3.2 µg/mL)	2.5 (≈ 0.801 µg/mL)	–	4.56	1.25 (≈ 0.4 µg/mL)
COc1cc(O)c2c(c1O)[C@H](OC)[C@H]1C[C@](C)(O)[C@H](O)C[C@H]1C2=O	0.78 (≈ 0.264 µg/mL)	> 100	> 100	0.78 (≈ 0.264 µg/mL)	> 100	1.56 (≈ 0.528 µg/mL)	50 (≈ 16.9 µg/mL)	25 (≈ 8.46 µg/mL)	–	> 50	25 (≈ 8.46 µg/mL)
COc1cc(O)c2c(c1O)[C@H](O)[C@H]1C[C@](C)(O)[C@H](O)C[C@@H]1C2=O	6.25 (≈ 2.03 µg/mL)	> 100	12.5 (≈ 4.05 µg/mL)	1.56 (≈ 0.506 µg/mL)	25 (≈ 8.11 µg/mL)	25 (≈ 8.11 µg/mL)	12.5 (≈ 4.05 µg/mL)	1.56 (≈ 0.506 µg/mL)	–	> 50	12.5 (≈ 4.05 µg/mL)
CO[C@@]12[C@H](COC(N)=O)C3=C(C(=O)C(C)=C(N)C3=O)N1C[C@@H]1N[C@@H]12 [MITOMYCIN]	–	–	–	–	–	–	–	–	–	3	–
COc1cc(O)c2c(c1O)[C@H](O)[C@H]1C[C@](C)(O)[C@H](O)[C@@H](O)[C@@H]1C2=O [9ALPHA-HYDROXYHALOROSELLINIA A]	1.56 (≈ 0.531 µg/mL)	> 100	12.5 (≈ 4.25 µg/mL)	3.12 (≈ 1.06 µg/mL)	> 100	0.78 (≈ 0.265 µg/mL)	12.5 (≈ 4.25 µg/mL)	3.12 (≈ 1.06 µg/mL)	–	41.5	3.12 (≈ 1.06 µg/mL)
COC1=CC(=O)c2c(cc3c(c2O)C[C@@H](O)[C@@](C)(O)C3)C1=O [NIGROSPORIN B]	1.25 (≈ 0.38 µg/mL)	2.5 (≈ 0.761 µg/mL)	0.312 (≈ 0.0949 µg/mL)	0.625 (≈ 0.19 µg/mL)	10 (≈ 3.04 µg/mL)	1.25 (≈ 0.38 µg/mL)	0.312 (≈ 0.0949 µg/mL)	1.25 (≈ 0.38 µg/mL)	–	3.32	0.625 (≈ 0.19 µg/mL)

Second part, led by results:

MIC [1] [µM]	MIC [2] [µM]	MIC [3] [µM]	MIC [4] [µM]	MIC [5] [µM]	MIC [6] [µM]	MIC [7] [µM]	MIC [11] [µM]	SMILES	Ratio [8]	IC50 [9] [µM]	MIC [10] [µM]
> 200	200 (≈ 72.5 µg/mL)	0.78 (≈ 0.283 µg/mL)	0.195 (≈ 0.0707 µg/mL)	100 (≈ 36.2 µg/mL)	> 200	0.0488 (≈ 0.0177 µg/mL)	0.0975 (≈ 0.0353 µg/mL)	COC1=CC(=O)c2c(O)c3c(c(O)c2C1=O)C[C@](C)(O)[C@H](OC(C)=O)C3	25	5.25	0.78 (≈ 0.283 µg/mL)
> 150	> 150	5 (≈ 1.92 µg/mL)	9.4 (≈ 3.61 µg/mL)	> 150	> 150	37.5 (≈ 14.4 µg/mL)	4.7 (≈ 1.81 µg/mL)	COc1cc(OC(C)=O)c2c(c1OC(C)=O)C(=O)c1cc(C)c(O)cc1C2=O	–	–	75 (≈ 28.8 µg/mL)
> 200	> 200	> 200	> 200	> 200	> 200	> 200	> 200	COc1cc(O)c2c(c1O)C(=O)c1cc(C)ccc1C2=O [AUSTROCORTIRUBIN]	–	> 50	> 200
> 140	70 (≈ 29.8 µg/mL)	35 (≈ 14.9 µg/mL)	> 140	140 (≈ 59.7 µg/mL)	> 140	140 (≈ 59.7 µg/mL)	140 (≈ 59.7 µg/mL)	COc1cc(OC(C)=O)c2c(c1OC(C)=O)C(=O)c1cc(C)c(OC(C)=O)cc1C2=O	–	> 50	> 140
> 200	> 200	> 200	> 200	> 200	> 200	> 200	> 200	COc1cc(O)c2c(c1O)C(=O)c1cc(C)c(O)cc1C2=O	–	> 50	> 200
> 200	100 (≈ 34.2 µg/mL)	> 200	> 200	> 200	100 (≈ 34.2 µg/mL)	> 200	> 200	COc1cc(O)c2c(c1OC(C)=O)C(=O)c1cc(C)c(O)cc1C2=O	–	–	> 200
> 200	50 (≈ 19.2 µg/mL)	50 (≈ 19.2 µg/mL)	> 200	> 200	> 200	> 200	> 200	COc1cc(OC(C)=O)c2c(c1O)C(=O)c1cc(C)c(OC(C)=O)cc1C2=O	–	–	> 200
> 200	> 200	12.5 (≈ 4.28 µg/mL)	> 200	> 200	> 200	50 (≈ 17.1 µg/mL)	> 200	COc1cc(O)c2c(c1O)C(=O)c1cc(C)c(OC(C)=O)cc1C2=O	–	–	> 200
1.56 (≈ 0.5 µg/mL)	3.12 (≈ 0.999 µg/mL)	3.12 (≈ 0.999 µg/mL)	3.12 (≈ 0.999 µg/mL)	200 (≈ 64.1 µg/mL)	3.12 (≈ 0.999 µg/mL)	3.12 (≈ 0.999 µg/mL)	3.12 (≈ 0.999 µg/mL)	COc1cc(O)c2c(c1O)C(=O)C1=C(C[C@@H](O)[C@@](C)(O)C1)C2=O	–	–	3.12 (≈ 0.999 µg/mL)
> 200	> 200	> 200	200 (≈ 76.9 µg/mL)	200 (≈ 76.9 µg/mL)	> 200	> 200	> 200	COc1cc(O)c2c(c1OC(C)=O)C(=O)c1cc(C)c(OC(C)=O)cc1C2=O	–	–	> 200
> 200	> 200	> 200	> 200	> 200	> 200	> 200	> 200	COc1cc(O)c2c(c1OC(C)=O)C(=O)c1cc(C)ccc1C2=O	–	–	> 200
> 200	> 200	> 200	> 200	> 200	> 200	> 200	> 200	COc1cc(OC(C)=O)c2c(c1O)C(=O)c1cc(C)c(O)cc1C2=O	–	–	> 200
